{"source": "ChEMBL document CHEMBL1122869", "about": "“Substituted benzamides with conformationally restricted side chains. 1. Quinolizidine derivatives as selective gastric prokinetic agents” (1985)", "key": {"Rattus norvegicus [1]": {"test_system": "Rattus norvegicus", "test": "Tested for stimulation of intragastric pressure in ra0t on sc administration; range 1-50 mg/kg"}, "Rattus norvegicus [2]": {"test_system": "Rattus norvegicus", "test": "Tested for stimulation of intragastric pressure in rat on sc administration", "type": "functional", "how_it_was_run": "(§1)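 Male Wistar rats (200-500 g) with chronic gastric fistula, fasted overnight and restrained in Bollman cages. Only animals with basal motility <4 mmHg mean amplitude were used. Pressure waves were recorded via the fistula through a transducer over four 10-min periods before and after sc dosing, and the mean motility index was derived from them. Usually four groups of 10 rats received graded doses or vehicle.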"}, "Mus musculus": {"test_system": "Mus musculus", "test": "Tested for anti-apomorphine climbing activity in mouse on sc administration"}, "Rattus norvegicus [3]": {"test_system": "Rattus norvegicus", "test": "Tested for stimulation of intragastric pressure in rat on sc administration; range 1-50 mg/kg", "type": "functional", "how_it_was_run": "as §1"}, "Rattus norvegicus [4]": {"test_system": "Rattus norvegicus", "test": "Tested for stimulation of intragastric pressure in rat on sc administration; range 1-10 mg/kg", "type": "functional", "how_it_was_run": "as §1"}, "[5]": {"settings": "Rattus norvegicus, read-out: ED50"}, "[6]": {"settings": "Mus musculus, sc, read-out: ED50"}}, "data": [{"smiles": "COc1cc(N)c(Cl)cc1C(=O)NC1CCCN2CCCCC12", "note": "(configuration not stated)", "values": [{"measurement": "ED50", "setting": "Rattus norvegicus [1]", "result": 1, "unit": "mg/kg"}]}, {"smiles": "COc1cc(N)c(Cl)cc1C(=O)NC1CCN2CCCCC2C1", "note": "(stereo in doubt; 2e)", "values": [{"measurement": "ED50", "setting": "Rattus norvegicus [2]", "result": 4, "unit": "mg/kg"}, {"measurement": "ED50", "setting": "Mus musculus", "result": 7, "unit": "mg/kg"}]}, {"smiles": "COc1cc(N)c(Cl)cc1C(=O)NC1CCCN2CCCCC12", "note": "(stereo in doubt; 2a)", "values": [{"measurement": "ED50", "setting": "Rattus norvegicus [3]", "result": 1, "unit": "mg/kg"}, {"measurement": "ED50", "setting": "Mus musculus", "result": ">50", "unit": "mg/kg"}]}, {"smiles": "COc1cc(N)c(Cl)cc1C(=O)NC1CCN2C(C)CCCC2C1", "note": "(stereo in doubt; form 2) [BRL-20627]", "values": [{"measurement": "ED50", "setting": "Rattus norvegicus [2]", "result": 0.8, "unit": "mg/kg"}, {"measurement": "ED50", "setting": "Mus musculus", "result": 25, "unit": "mg/kg"}]}, {"smiles": "COc1cc(N)c(Cl)cc1C(=O)NC1CCN2CCCCC2C1", "note": "(stereo in doubt; 2g)", "values": [{"measurement": "ED50", "setting": "Rattus norvegicus [2]", "result": 0.8, "unit": "mg/kg"}, {"measurement": "ED50", "setting": "Mus musculus", "result": 25, "unit": "mg/kg"}]}, {"smiles": "COc1cc(N)c(Cl)cc1C(=O)NC1CCC2CCCCN2C1", "note": "(stereo in doubt; 2c)", "values": [{"measurement": "ED50", "setting": "Rattus norvegicus [3]; [5]", "result": 1, "unit": "mg/kg"}, {"measurement": "ED50", "setting": "Mus musculus", "result": 12, "unit": "mg/kg"}]}, {"smiles": "COc1cc(N)c(Cl)cc1C(=O)NC1CCC2CCCCN2C1", "note": "(stereo in doubt; form 2)", "values": [{"measurement": "ED50", "setting": "Rattus norvegicus [4]; [5]", "result": 1, "unit": "mg/kg"}, {"measurement": "ED50", "setting": "Mus musculus; [6]", "result": 10, "unit": "mg/kg"}]}, {"smiles": "COc1cc(N)c(Cl)cc1C(=O)NC1CCN2C(C)CCCC2C1", "note": "(stereo in doubt; 2f) [BRL-20627]", "values": [{"measurement": "ED50", "setting": "Rattus norvegicus [3]; [5]", "result": 1, "unit": "mg/kg"}, {"measurement": "ED50", "setting": "Mus musculus", "result": ">50", "unit": "mg/kg"}]}, {"smiles": "COc1cc(N)c(Cl)cc1C(=O)NC1CCN2C(C)CCCC2C1", "note": "(stereo in doubt; form 1) [BRL-20627]", "values": [{"measurement": "ED50", "setting": "Rattus norvegicus [2]; [5]", "result": 0.8, "unit": "mg/kg"}, {"measurement": "ED50", "setting": "Mus musculus; [6]", "result": 25, "unit": "mg/kg"}]}, {"smiles": "COc1cc(N)c(Cl)cc1C(=O)NC1CCCN2CCCCC12", "note": "(stereo in doubt; 2b)", "values": [{"measurement": "ED50", "setting": "Rattus norvegicus [3]; [5]", "result": "> 50", "unit": "mg/kg"}, {"measurement": "ED50", "setting": "Mus musculus", "result": 0.4, "unit": "mg/kg"}]}, {"smiles": "CCN(CC)CCNC(=O)c1cc(Cl)c(N)cc1OC", "note": "[METOCLOPRAMIDE]", "values": [{"measurement": "ED50", "setting": "Rattus norvegicus [2]", "result": 1, "unit": "mg/kg"}, {"measurement": "ED50", "setting": "Rattus norvegicus [2]; [5]", "result": 1, "unit": "mg/kg"}, {"measurement": "ED50", "setting": "Mus musculus", "result": 0.75, "unit": "mg/kg"}, {"measurement": "ED50", "setting": "Mus musculus; [6]", "result": 0.75, "unit": "mg/kg"}]}, {"smiles": "COc1cc(N)c(Cl)cc1C(=O)NC1CCC2CCCCN2C1", "note": "(stereo in doubt; form 1)", "values": [{"measurement": "ED50", "setting": "Rattus norvegicus [4]", "result": 1, "unit": "mg/kg"}, {"measurement": "ED50", "setting": "Mus musculus", "result": 10, "unit": "mg/kg"}]}, {"smiles": "COc1cc(N)c(Cl)cc1C(=O)NC1CCN2C(C)CCCC2C1", "note": "(configuration not stated) [BRL-20627]", "values": [{"measurement": "ED50", "setting": "Rattus norvegicus [3]", "result": 1, "unit": "mg/kg"}]}, {"smiles": "COc1cc(N)c(Cl)cc1C(=O)NC1CCC2CCCCN2C1", "note": "(configuration not stated)", "values": [{"measurement": "ED50", "setting": "Rattus norvegicus [3]", "result": 1, "unit": "mg/kg"}]}]}
